MIC and ED50 data for seven molecules are collected here from ChEMBL document CHEMBL1123123, “Orally absorbable cephalosporin antibiotics. 2. Structure-activity studies of bicyclic glycine derivatives of 7-aminodeacetoxycephalosporanic acid” (1985).

Common to all, as to assay type: functional
The subject of experiment [1] is Haemophilus influenzae. Put plainly: The compound was tested for antibacterial activity against sensitive Haemophilus influenzae C.L.
For experiment [2], the system named is Staphylococcus aureus. The experiment can be described thus: Antibacterial activity against penicillin G sensitive Staphylococcus aureus X1.1.
For experiment [3], the system named is Staphylococcus aureus. The experiment can be described thus: Antibacterial activity against methicillin resistant Staphylococcus aureus X400. A digest of the protocol:
(§1)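 Agar dilution susceptibility test following a previously published method; value recorded as MIC. Racemic compounds were separated by preparative HPLC and only the R epimers were tested.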

For another experiment, the system named is Streptococcus pyogenes. The experiment can be described thus: The compound was tested for antibacterial activity against Streptococcus pyogenes C203.
The subject of a further experiment is Streptococcus. Put plainly: The compound was tested for antibacterial activity against Streptococcus group D X66.
The test system of experiment [4] is Staphylococcus aureus. Put plainly: Antibacterial activity against penicillin G resistant Staphylococcus aureus V41. A digest of the protocol:
as §1

The subject of a further experiment is Streptococcus pneumoniae. The experiment can be described thus: The compound was tested for antibacterial activity against Streptococcus pneumoniae Park.
Experiment [5] has as its system Haemophilus influenzae. The experiment can be described thus: The compound was tested for antibacterial activity against resistant Haemophilus influenzae 76. A digest of the protocol:
as §1

For experiment [6], the system named is Staphylococcus epidermidis. The experiment can be described thus: The compound was tested for antibacterial activity against Staphylococcus epidermidis EP11.
For experiment [7], the system named is Staphylococcus aureus. Put plainly: Antibacterial activity against methicillin resistant Staphylococcus aureus S13E. A digest of the protocol: as §1
Experiment [8] has as its system Staphylococcus aureus. The experiment can be described thus: Aantibacterial activity against methicillin resistant Staphylococcus aureus S13E. A digest of the protocol:
as §1

In experiment [9] the test system is Mus musculus. Put plainly: Dose administered orally in mice infected with Streptococcus pyogenes. As to conditions: po. A digest of the protocol:
(§2)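 Mice were used in groups of 10 and inoculated with S. aureus, S. pyogenes or S. pneumoniae. Drug was given orally or subcutaneously at 1 and 5 h after inoculation. The ED50 was determined from the dosed groups.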

Experiment [10] deals with Mus musculus. The experiment can be described thus: Dose administered orally in mice infected with Streptococcus pneumoniae. As to conditions: po. A digest of the protocol: as §2
Experiment [11] relates to Mus musculus. The experiment can be described thus: Dose administered subcutaneously in mice infected with Streptococcus pneumoniae. As to conditions: sc. A digest of the protocol: as §2
Experiment [12] deals with Mus musculus. Put plainly: Dose administered subcutaneously in mice infected with Streptococcus pyogenes. As to conditions: sc. A digest of the protocol:
as §2

Experiment [13] deals with Mus musculus. Put plainly: Dose administered orally in mice infected with Staphylococcus aureus. As to conditions: po. A digest of the protocol: as §2
Experiment [14] relates to Mus musculus. The experiment can be described thus: Dose administered subcutaneously in mice infected with Staphylococcus aureus. As to conditions: sc. A digest of the protocol:
as §2

Values after ≈ are worked out from the molar mass of the structure shown.

Take `CC1=C(C(=O)O)N2C(=O)C(NC(=O)C(N)c3cc4sccc4s3)C2SC1` (stereo not drawn): the MIC against Haemophilus influenzae [1] was 64 µg/mL (≈ 156 µM); against Staphylococcus aureus [2], 0.5 µg/mL (≈ 1.22 µM); against Staphylococcus aureus [3], over 64 µg/mL; against Streptococcus pyogenes, 0.25 µg/mL (≈ 0.61 µM); against Streptococcus, over 64 µg/mL; against Staphylococcus aureus [4], 32 µg/mL (≈ 78.1 µM). The MIC against Streptococcus pneumoniae is 1 µg/mL (≈ 2.44 µM); with Haemophilus influenzae [5], 2 µg/mL (≈ 4.88 µM); in experiment [6], 16 µg/mL (≈ 39.1 µM); in the experiment with Staphylococcus aureus [7], 64 µg/mL (≈ 156 µM).

Turning to `CC1=C(C(=O)O)N2C(=O)C(NC(=O)C(N)c3cccc4c(C)csc34)C2SC1` (stereo not drawn), the MIC in the experiment with Haemophilus influenzae [1] turned out to be 8 µg/mL (≈ 19.2 µM); against Staphylococcus aureus [2] it was 2 µg/mL (≈ 4.79 µM); against Staphylococcus aureus [3], 64 µg/mL (≈ 153 µM); with Streptococcus pyogenes, 1 µg/mL (≈ 2.4 µM); in the experiment on Staphylococcus aureus [8] it was 64 µg/mL (≈ 153 µM); in the experiment with Streptococcus it was 64 µg/mL (≈ 153 µM). Further, the MIC is 16 µg/mL (≈ 38.3 µM) with Staphylococcus aureus [4], 2 µg/mL (≈ 4.79 µM) in the experiment with Streptococcus pneumoniae, 1 µg/mL (≈ 2.4 µM) against Haemophilus influenzae [5] and 8 µg/mL (≈ 19.2 µM) in experiment [6].

For `CC1=C(C(=O)O)N2C(=O)C(NC(=O)C(N)c3cc4ccsc4s3)C2SC1` (stereo not drawn), the MIC with Haemophilus influenzae [1] is 8 µg/mL (≈ 19.5 µM); with Staphylococcus aureus [2] it was 0.5 µg/mL (≈ 1.22 µM); against Staphylococcus aureus [3], over 64 µg/mL; in the experiment on Streptococcus pyogenes, 0.25 µg/mL (≈ 0.61 µM); in the experiment with Streptococcus it was over 64 µg/mL; against Staphylococcus aureus [4], 32 µg/mL (≈ 78.1 µM). Moreover, the MIC is 0.5 µg/mL (≈ 1.22 µM) with Streptococcus pneumoniae, 2 µg/mL (≈ 4.88 µM) in the experiment with Haemophilus influenzae [5], 4 µg/mL (≈ 9.77 µM) in experiment [6] and 16 µg/mL (≈ 39.1 µM) with Staphylococcus aureus [7].

Turning to `CC1=C(C(=O)O)N2C(=O)C(NC(=O)C(N)c3cccc4sccc34)C2SC1` (stereo not drawn), the MIC with Haemophilus influenzae [1] came to 4 µg/mL (≈ 9.91 µM); in the experiment with Staphylococcus aureus [2] it was 2 µg/mL (≈ 4.96 µM); with Staphylococcus aureus [3] it was 64 µg/mL (≈ 159 µM); in the experiment with Streptococcus pyogenes, 0.25 µg/mL (≈ 0.62 µM); against Streptococcus, 64 µg/mL (≈ 159 µM); against Staphylococcus aureus [4], 16 µg/mL (≈ 39.7 µM). The MIC in the experiment with Streptococcus pneumoniae stood at 1 µg/mL (≈ 2.48 µM); with Haemophilus influenzae [5], 2 µg/mL (≈ 4.96 µM); in [6], 16 µg/mL (≈ 39.7 µM); in the experiment on Staphylococcus aureus [7], 64 µg/mL (≈ 159 µM).

With `CC1=C(C(=O)O)N2C(=O)C(NC(=O)C(N)c3ccc4sccc4c3)C2SC1` (stereo not drawn), the MIC came out at 8 µg/mL (≈ 19.8 µM) against Haemophilus influenzae [1]; 0.5 µg/mL (≈ 1.24 µM) in the experiment with Staphylococcus aureus [2]; 64 µg/mL (≈ 159 µM) with Staphylococcus aureus [3]; 0.125 µg/mL (≈ 0.31 µM) against Streptococcus pyogenes; 64 µg/mL (≈ 159 µM) against Streptococcus; 4 µg/mL (≈ 9.91 µM) against Staphylococcus aureus [4]. In addition, the MIC was 0.5 µg/mL (≈ 1.24 µM) against Streptococcus pneumoniae, 4 µg/mL (≈ 9.91 µM) in the experiment on Haemophilus influenzae [5], 2 µg/mL (≈ 4.96 µM) in [6] and 64 µg/mL (≈ 159 µM) against Staphylococcus aureus [7].

What is called ED50 is the midpoint of the dose-response relation. As for `CC(=O)N1CCc2cc(C(N)C(=O)NC3C(=O)N4C(C(=O)O)=C(C)CSC34)ccc21` (stereo not drawn), the MIC against Haemophilus influenzae [1] is 16 µg/mL (≈ 37.2 µM); in the experiment with Staphylococcus aureus [2], 2 µg/mL (≈ 4.65 µM); against Staphylococcus aureus [3], 64 µg/mL (≈ 149 µM); in the experiment with Streptococcus pyogenes it was 1 µg/mL (≈ 2.32 µM); in the experiment with Streptococcus, 64 µg/mL (≈ 149 µM); against Staphylococcus aureus [4], 64 µg/mL (≈ 149 µM). Further, the MIC in the experiment on Streptococcus pneumoniae was 1 µg/mL (≈ 2.32 µM); with Haemophilus influenzae [5], 8 µg/mL (≈ 18.6 µM); in [6], 8 µg/mL (≈ 18.6 µM); in the experiment on Staphylococcus aureus [7], 64 µg/mL (≈ 149 µM). For the same molecule, the ED50 with Mus musculus [9] worked out at 2.6 mg/kg; with Mus musculus [10], 9.3 mg/kg; in the experiment on Mus musculus [11] it was 10.6 mg/kg; with Mus musculus [12], 0.79 mg/kg; in the experiment with Mus musculus [13], 0.85 mg/kg; in the experiment on Mus musculus [14], 2.11 mg/kg.

As for `CC1=C(C(=O)O)N2C(=O)[C@@H](NC(=O)[C@H](N)c3ccccc3)[C@H]2SC1` [CEPHALEXIN ANHYDROUS], the MIC against Haemophilus influenzae [1] amounted to 8 µg/mL (≈ 23 µM); with Staphylococcus aureus [2], 4 µg/mL (≈ 11.5 µM); against Streptococcus pyogenes, 0.5 µg/mL (≈ 1.44 µM); against Streptococcus pneumoniae, 2 µg/mL (≈ 5.76 µM); with Haemophilus influenzae [5], 8 µg/mL (≈ 23 µM); in experiment [6], 32 µg/mL (≈ 92.1 µM). In addition, the ED50 stood at 1.77 mg/kg with Mus musculus [9]; 37 mg/kg in the experiment with Mus musculus [10]; 30.5 mg/kg with Mus musculus [11]; 2.9 mg/kg in the experiment on Mus musculus [12]; 0.9 mg/kg with Mus musculus [13]; 1.66 mg/kg in the experiment with Mus musculus [14].
